TLR4 MyD88 comp = inhibitors of human TLR4-MyD88 binding. HeLa CL3-4 TLR4/MyD88 BLA complementation, FRET ratio. O00206+Q99836. AID 861. inhibition, % at 8.4 µM. hit rate 0.18% among 200,000; in the data active = inhibition above about 25%
NTR1 ag = NTR1 (human) agonism | P30989 | NTR1-U2OS beta-arrestin-GFP spot imaging, agonist mode | activation, % at 20 µM | hit rate 0.17% among 330,000;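 active = activation at or above 40% of the spot to cytoplasm intensity ratio, with at least 20 cells analyzed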
Target sequence (P30989 whole entry, looked up): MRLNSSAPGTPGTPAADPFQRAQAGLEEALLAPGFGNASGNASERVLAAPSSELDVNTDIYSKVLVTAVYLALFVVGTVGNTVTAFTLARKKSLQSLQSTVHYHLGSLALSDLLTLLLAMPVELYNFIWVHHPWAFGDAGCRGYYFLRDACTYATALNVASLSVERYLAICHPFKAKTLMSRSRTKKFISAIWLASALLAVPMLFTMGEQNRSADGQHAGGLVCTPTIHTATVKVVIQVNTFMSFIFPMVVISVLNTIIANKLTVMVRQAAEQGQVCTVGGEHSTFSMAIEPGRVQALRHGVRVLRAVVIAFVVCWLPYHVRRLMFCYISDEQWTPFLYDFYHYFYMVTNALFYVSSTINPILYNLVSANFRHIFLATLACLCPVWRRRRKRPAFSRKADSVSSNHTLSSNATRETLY
TLR9-MyD88 block = inhibitors of human TLR9-MyD88 binding; Q9NR96+Q99836; CHO BLA complementation TLR9-MyD88, CCF4 FRET ratio; inhibition, % at 4.98 µM; hit rate 0.21% among 340,000;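 active = inhibition above the mean over all tested compounds plus 3 SD, cut at about 21% in these data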
MC4R ag barr = agonists of human melanocortin 4 receptor (MC4R) beta-arrestin; hit rate 0.98% among 360,000; U2OS MC4R beta-arrestin complementation, luminescence; percent of melanotan II response, DMSO zero; AID 540308; activation, % at 8.9 µM;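 active = activation above a per-plate cutoff, the mean activation of sample wells on that plate plus 3 SD, cut at about 8% in these data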
Target sequence (P32245 whole entry, looked up): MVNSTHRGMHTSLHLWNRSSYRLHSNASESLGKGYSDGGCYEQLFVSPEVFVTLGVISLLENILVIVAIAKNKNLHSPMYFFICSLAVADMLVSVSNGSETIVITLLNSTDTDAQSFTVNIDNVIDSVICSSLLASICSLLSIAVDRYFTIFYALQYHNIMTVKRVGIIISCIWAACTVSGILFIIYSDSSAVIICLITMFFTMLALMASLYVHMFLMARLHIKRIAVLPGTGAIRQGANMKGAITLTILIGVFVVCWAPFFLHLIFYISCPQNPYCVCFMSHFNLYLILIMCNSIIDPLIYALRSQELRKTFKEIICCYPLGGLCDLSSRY
NOD2-RIPK2 inh = blocks binding of human NOD2 to RIPK2; inhibition, % at 4.98 µM; CHO BLA complementation NOD2-RIPK2, CCF4 ratio; O43353; hit rate 0.38% among 360,000; in the data active = inhibition above about 21%
MC4R antag cAMP = human MC4R antagonism in cAMP assay; P32245; AID 540295; MC4R-expressing cells, MTII-stimulated cAMP, LANCE TR-FRET; hit rate 0.48% among 360,000; inhibition, % at 6.5 µM;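 active = inhibition above its plate's cutoff, the mean of tested wells on that plate plus 3 SD, cut at about 29% in these data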
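system = U2OS cells with stable human MC4R expression | also added = Melanotan II challenge after compound preincubation | dosing = one concentration, 6.5 µM nominal | incubation = compound 30 min, challenge 1 h, detection 1 h | measured by = TR-FRET with Eu-cAMP and labeled anti-cAMP, 671 nm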
U2OS cAMP counter = counter-screen for MC4R antagonists: nonselective cAMP signaling inhibitors; shares compounds with MC4R antag cAMP; parental U2OS, forskolin cAMP, LANCE TR-FRET; inhibition, % at 6.5 µM; hit rate 26% among 1,600; AID 602193;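 active = mean inhibition over triplicates above the low-control well mean plus 3 SD, set per campaign, cut at about 13% in these data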;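 note: signal is single emission at 671 nm which falls as cellular cAMP rises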
MC4R cAMP antag = human MC4R cAMP antagonism confirmation | shares compounds with MC4R antag cAMP | MC4R-expressing cells, MTII-stimulated cAMP, TR-FRET | inhibition, % at 6.5 µM | hit rate 27% among 1,600 | AID 602195; in the data active = inhibition above about 29%
MC4R barr conf = human MC4R beta-arrestin agonism confirmation; U2OS MC4R beta-arrestin recruitment, luminescence; scaled DMSO 0%, Melanotan II 100%; AID 602192; shares compounds with MC4R ag barr; hit rate 31% among 2,400; activation, % at 8.9 µM;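 active = mean activation across replicates above the hit cutoff set in the earlier primary screen, cut at about 8% in these data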
MOR DOR agonist = activates mu-delta opioid heterodimer, MC4R agonist counter-screen | activation, % at 9.2 µM | U2OS PathHunter beta-arrestin, beta-gal luminescence; percent of deltorphin B response, DMSO zero | hit rate 5.8% among 2,400 | AID 602194 | shares compounds with MC4R ag barr;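 active = mean activation across replicates exceeds the hit threshold derived in the earlier primary screen, cut at about 18% in these data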
NOD2 RIPK2 conf = confirmation of human NOD2-RIPK2 interaction inhibitors | shares compounds with NOD2-RIPK2 inh | CHO cells, NOD2-RIPK2 BLA complementation, CCF4 FRET | inhibition, % at 4.98 µM | hit rate 70% among 1,200 | AID 624370;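 active = mean inhibition across replicates above a set limit taken from the earlier primary screen, cut at about 21% in these data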
BLA counter = hits BLA reporter in NOD2-RIPK2 inhibitor counterscreen. shares compounds with NOD2-RIPK2 inh. CHO BLA reporter, CCF4 FRET ratio. inhibition, % at 4.98 µM. hit rate 57% among 1,200. AID 624371;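 active = mean inhibition above the low-control mean inhibition plus three low-control SD, cut at about 11% in these data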
Each line names hits and unclear results; the compound was inactive in the other large screens (follow-up assays come after a bar, where shown). Most compounds without a hit are left out; they make up all but 1.9% or so of the library.

O=C(COC(=O)/C=C/c1cccc([N+](=O)[O-])c1)Nc1ccc(Cl)cn1	none (no result: TLR4 MyD88 comp)
CCc1nc2ccc(C(=O)NCCNC(C)=O)cn2c1N(CC)CCOC	none (no result: TLR4 MyD88 comp, NTR1 ag, TLR9-MyD88 block)
Cc1c([N+](=O)[O-])cc(N2C(=O)C=CC2=O)cc1[N+](=O)[O-]	none (no result: TLR4 MyD88 comp, NTR1 ag)
C#CCN1C(=O)S/C(=C\c2ccc(N3CCOCC3)cc2C)C1=O	MC4R ag barr 11.3 | MC4R barr conf inactive | MOR DOR agonist inactive
CN1C=CC(=O)[C@@H](OC(=O)Nc2ccc(Br)cc2)[C@H]1c1ccccc1Br	NOD2-RIPK2 inh 23 (no result: TLR4 MyD88 comp, NTR1 ag) | NOD2 RIPK2 conf inactive | BLA counter inactive
CC(=O)OC1CCC2(C)C(CCC3C4CC=C(C(C)=O)C4(C)OC(=O)CC32)C1 (stereo not drawn)	NOD2-RIPK2 inh 39.2, MC4R antag cAMP 42.5 (no result: TLR4 MyD88 comp, NTR1 ag) | U2OS cAMP counter 31.1 | MC4R cAMP antag inactive | NOD2 RIPK2 conf 38.6 | BLA counter inactive
COc1ccc(C(CNC(=O)CCC(=O)c2ccc(C)s2)N2CCOCC2)cc1 (stereo not drawn)	none (no result: TLR4 MyD88 comp)
COc1cc(/C=C(\C#N)c2nc3ccc(C)cc3[nH]2)c([N+](=O)[O-])cc1OC	none
CC(NC(=O)CN(c1cccc(C(F)(F)F)c1)S(=O)(=O)c1ccc(Cl)c([N+](=O)[O-])c1)c1ccccc1 (stereo not drawn)	NOD2-RIPK2 inh 39.4, MC4R antag cAMP 31.2 | U2OS cAMP counter 13.8 | MC4R cAMP antag 41.9 | NOD2 RIPK2 conf 34.7 | BLA counter inactive
O=C1/C(=C/c2ccc(O)c(O)c2)Oc2cc(O)ccc21	none (no result: TLR4 MyD88 comp)
O=C(COC(=O)c1ccccc1C(=O)c1ccc(Cl)c([N+](=O)[O-])c1)NC1CC1	NOD2-RIPK2 inh 49.0, MC4R antag cAMP 29.3 | U2OS cAMP counter 21.0 | MC4R cAMP antag inactive | NOD2 RIPK2 conf 56.1 | BLA counter inactive
CCOC(=O)C1=C(N)n2c(s/c(=C\c3cccs3)c2=O)=C(C(=O)OCC)C1c1cccs1 (stereo not drawn)	NOD2-RIPK2 inh 27 | NOD2 RIPK2 conf inactive | BLA counter inactive
O=C(COC(=O)c1ccc2[nH]c3c(c2c1)CCCC3)Nc1ccccc1Cl	none
CCCc1nnc(NC(=O)c2nc(S(=O)(=O)Cc3ccc(C)cc3)ncc2Cl)s1	NOD2-RIPK2 inh 32.4, MC4R antag cAMP 52.1 (no result: TLR4 MyD88 comp) | U2OS cAMP counter 21.7 | MC4R cAMP antag 36.4 | NOD2 RIPK2 conf 29.9 | BLA counter 17.9
O=C1/C(=C\c2ccc(Cl)c(Cl)c2)CN(C(=O)CCN2CCOCC2)C/C1=C/c1ccc(Cl)c(Cl)c1	NOD2-RIPK2 inh 39.4, MC4R antag cAMP 36.8 (no result: TLR4 MyD88 comp, NTR1 ag) | U2OS cAMP counter 25.8 | MC4R cAMP antag 30.6 | NOD2 RIPK2 conf 76.0 | BLA counter inactive
CC(C)c1ccc(NC(=O)C2Cc3c(-c4cccc(C(N)=O)c4)ccnc3O2)cc1 (stereo not drawn)	none (no result: TLR4 MyD88 comp, NTR1 ag, TLR9-MyD88 block)
C=CCn1c(=NC(=O)c2cc(-c3cccs3)nc3ccccc23)sc2cc(S(N)(=O)=O)ccc21	none
COCCNC(=S)N/N=C/c1ccc(-c2ccc([N+](=O)[O-])cc2)o1	MC4R ag barr 11, NOD2-RIPK2 inh 31 (no result: TLR4 MyD88 comp) | MC4R barr conf inactive | MOR DOR agonist inactive | NOD2 RIPK2 conf 44 | BLA counter 47
CCOc1ccc(NC(=S)NCC(c2cccnc2)N2CCOCC2)cc1 (stereo not drawn)	none
O=C(COC(=O)c1cc([N+](=O)[O-])ccc1Cl)NC1CCCC1	none (no result: TLR4 MyD88 comp)
O=C(/C=C/c1cc([N+](=O)[O-])ccc1OC(F)F)Nc1cccc(OC(F)F)c1	MC4R ag barr 20 | MC4R barr conf inactive | MOR DOR agonist inactive
O=C(C[C@@H]1C/C=C\CCCC(=O)OC[C@@H]2CCCN2C1=O)NCCO	none (no result: TLR4 MyD88 comp)
O=C(Cn1ncc(Cl)c(Cl)c1=O)NCC1CCCCC1	NOD2-RIPK2 inh 21.4, MC4R antag cAMP 57.9 (no result: NTR1 ag) | U2OS cAMP counter 32.9 | MC4R cAMP antag 56.2 | NOD2 RIPK2 conf 29.1 | BLA counter inactive
Cc1cccc(CS(=O)(=O)c2ncc(Cl)c(C(=O)NCc3ccc4c(c3)OCO4)n2)c1	NOD2-RIPK2 inh 38.6, MC4R antag cAMP 32.6 (no result: TLR4 MyD88 comp) | U2OS cAMP counter inactive | MC4R cAMP antag inactive | NOD2 RIPK2 conf 42.1 | BLA counter inactive
COc1ccc(Cl)cc1NC(=O)Cc1c(F)cccc1Cl	MC4R ag barr 15, NOD2-RIPK2 inh 22 | MC4R barr conf inactive | MOR DOR agonist inactive | NOD2 RIPK2 conf inactive | BLA counter inactive
O=C(/C=C/c1cccc(Cl)c1)Nc1ncccn1	none
CCOC(=O)CCC(NC(=O)c1ccc(NCN2C(=O)c3ccccc3C2=O)cc1)C(=O)OCC (stereo not drawn)	none
COc1ccc(C2=C(C=Nc3c(C)n(C)n(-c4ccccc4)c3=O)C(c3ccccc3C)c3ccccc3O2)cc1OC (stereo not drawn)	none
O=C1Nc2ccccc2/C1=C\C(=O)c1ccccc1	NOD2-RIPK2 inh 30 (no result: TLR4 MyD88 comp) | NOD2 RIPK2 conf 29 | BLA counter inactive
Cc1cccc(N2CCN(C(=S)Nc3ccc4nc(N5CCN(C)CC5)cc(C)c4c3)CC2C)c1 (stereo not drawn)	MC4R ag barr 14 | MC4R barr conf inactive | MOR DOR agonist inactive
O=C(CCN1C(=O)/C(=C/c2ccccc2)SC1=S)N[C@@H](CO)Cc1ccccc1	MC4R ag barr 19 (no result: TLR4 MyD88 comp) | MC4R barr conf inactive | MOR DOR agonist inactive
COc1cc(C(=S)N2CCN(c3cccc(Cl)c3)CC2)ccc1O	none
CC(C)(C)OC(=O)C[C@@H]1C/C=C\C[C@@H](CC(=O)NCCO)C(=O)NC[C@H](c2ccccc2)OC1=O	none (no result: TLR4 MyD88 comp)
C=CC(=O)N1C/C(=C/c2ccc(F)cc2)C(=O)/C(=C\c2ccc(F)cc2)C1	NOD2-RIPK2 inh 54.1, MC4R antag cAMP 40.1 (no result: TLR4 MyD88 comp, NTR1 ag) | U2OS cAMP counter 28.1 | MC4R cAMP antag inactive | NOD2 RIPK2 conf 64.0 | BLA counter inactive

Source: PubChem BioAssay
